Most compounds without a hit are left out; they make up all but 12% or so of the library.
L major viab = inhibitors of Leishmania major promastigote growth; Leishmania major promastigotes, resazurin fluorescence viability; inhibition, % at 10 µM; 9% of 200,000 active; in the data active means inhibition above about 50%;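 further: promastigotes grown with compound for 44 hours at 28 °C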
Autophagy mod = modulators of autophagy. 0.98% of 190,000 active. calls only at 10 µM (by protocol). AID 463193. MEF GFP-LC3 puncta imaging; test concentration mostly 10 µM;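 active means percentage of spot-positive cells more than 3 SD above its plate mean, without a fluorescence outlier flag or 80% toxicity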
CHOP inhibitor = CHOP inhibition in unfolded protein response. CHO-K1 CHOP-promoter luciferase, tunicamycin-induced, 15-18 h. inhibition, % at 10 µM. 3.8% of 220,000 active. AID 2732;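 active means compounds that reduced the stress-induced luciferase reporter signal by more than about 70% of percent inhibition, limit read from the data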
Dynein cargo inh = dynein cargo transport inhibition; 3617.4 mouse cells, GR-EGFP nuclear translocation imaging; test concentration mostly 20 µM; stimulated with dexamethasone, 1 µM; hits give low values; 0.47% of 220,000 active; z-score, hits read low; AID 1381;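 active means plate z-score of nuclear minus cytoplasmic receptor signal below a set negative limit, without overly bright fluorescence or cell loss, cut at about -3.5 in these data, passing the limit was not always enough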;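 further: z-score of nuclear minus cytoplasmic ring GR-EGFP intensity difference per well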
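medium = tetracycline-free induction medium containing charcoal-stripped FBS | also added = 1.0 µM final dexamethasone stimulus | schedule = 48 h induction, 1 h compound, 30 min dex at 37 °C | technique = fixed, Hoechst-stained cells imaged at 10x for EGFP | measure = GR-EGFP nuclear translocation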
bCat nuc transl = alters nuclear translocation of beta-catenin in HeLa cells | AID 1665 | immunofluorescence imaging | nuclear translocation activity, % at 5 µM | 0.3% of 190,000 active;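 active means nuclear translocation activity above 50% at 5 µM, with a well cell count of 50 or more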;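 further: per-cell ratio of nuclear to cytoplasmic median beta-catenin stain intensity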
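Test system: human HeLa cell line; Doses: 5 µM primary, 0.02–20 µM confirmation; Incubation: 24 h compound exposure, 37°C; Detection: beta-catenin immunofluorescence imaging with DAPI; Read-out: beta-catenin nuclear/cytoplasmic ratio, % activation.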
MT stabilizer = stabilizes microtubules in HeLa cells | % tubulin-high responders, % at 10 µM | 0.83% of 200,000 active | HeLa tubulin immunostaining HCS, 24 h; share of cells brighter than vehicle mean+2SD;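 active means plate Z-score above 3 for both tubulin-high and condensed-nucleus cell shares, with cell loss under 80%, at 10 µM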;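 further: anti alpha tubulin signal scored within the nucleus-defined area of each cell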
A number is an active result; . = inactive; / = not tested or not shown; + = active, no number.

SMILES	L major viab	Autophagy mod	CHOP inhibitor	Dynein cargo inh	bCat nuc transl	MT stabilizer
CCC(=O)c1ccc(OCC(O)CN(C)C2CCCCC2)cc1 (stereo unspecified)	92	.	.	.	/	.
CCCCn1c(=N)n(CC(O)COc2ccccc2)c2ccccc21 (stereo unspecified)	55	.	.	.	.	.
Cc1cc(C)c(NC(=O)COc2nc3ccccc3nc2C)c(C)c1	.	.	.	.	.	.
CC1CCc2sc(C(=O)OCC(=O)NC(C)C)cc2C1 (stereo unspecified)	.	.	.	.	.	.
CCC(C)C(=O)Nc1nc(C)c(-c2csc(Nc3ccccc3OC)n2)s1 (stereo unspecified)	99	.	.	.	.	.
COc1ccc(NCc2ccc([N+](=O)[O-])s2)c(OC)c1	98	.	.	.	.	.
Cc1onc(-c2c(F)cccc2Cl)c1C(=O)N1CCN(c2ncccn2)CC1	.	.	.	.	.	.
COc1ccc(Cn2c(O)c(C=Nc3ccc(C)cc3)c3ccccc3c2=O)cc1	92	.	.	.	/	.
Cc1nc(-c2cccc(NC(=O)c3cccs3)c2)cs1	.	.	.	.	.	.
CCOC(=O)C1=C(C)Nc2nnnn2C1c1ccc(OC)c(Br)c1 (stereo unspecified)	90.9	/	.	.	.	.
C/C(=N\NC(=O)c1cccc([N+](=O)[O-])c1)c1ccco1	/	/	.	.	.	/
C[n+]1ccc(CC2C(=[N+]([O-])[O-])C=Nc3ncnn32)cc1 (stereo unspecified)	.	.	.	.	.	.
COc1ccccc1/C=N/NC(=O)CN(C1=NS(=O)(=O)c2ccccc21)c1ccccc1	.	.	.	.	.	.
COc1ccc2nc(SCC(=O)Nc3ccc(S(=O)(=O)N4CCCC4)cc3)c(C#N)cc2c1	90	.	.	.	.	.
CCCCNCC(O)(c1ccc(Cl)cc1)c1ccc(Cl)cc1	90	.	.	.	.	.
CCc1cccc(NC(=O)c2ccc3c(=O)n4c(nc3c2)CCCCC4)c1	/	/	.	.	.	/
CC1=C(C(=O)OCC2CCCO2)C(c2ccc(C)o2)C2=C(CC(c3ccc(N(C)C)cc3)CC2=O)N1 (stereo unspecified)	85	.	.	.	.	.
C#CCNC(=O)C1=C[C@@H](C)C[C@@H](OCc2ccc(CO)cc2)O1	.	.	.	.	.	.
CCN1C(=O)c2cccc3c(S(=O)(=O)NCC4CCCO4)ccc1c23 (stereo unspecified)	/	/	.	.	.	/
Cc1noc(C)c1S(=O)(=O)N1CCCC(C(=O)c2cccc(OC(C)C)c2)C1 (stereo unspecified)	56	.	.	.	.	.
CCOC(=O)NC(c1ccc(C(C)C)cc1)C(Cl)(Cl)Cl (stereo unspecified)	.	.	.	.	.	.
Cc1ccc(-c2nc3n(n2)Cc2ccccc2-3)cc1	.	.	.	.	.	.
O=S(=O)(NCc1ccc2c(c1)OCO2)c1ccc2c(c1)oc1ccccc12	.	.	95	.	.	.
CC(=O)C1=C(O)C(=O)N(c2cc(C(C)(C)C)on2)C1c1ccc(C(C)C)cc1 (stereo unspecified)	.	.	72.5	.	.	.
Cc1ccc(S(=O)(=O)N2CCCCC2)cc1NC(=O)CSc1nccn1C	.	.	.	.	.	.
SMILES	L major viab	Autophagy mod	CHOP inhibitor	Dynein cargo inh	bCat nuc transl	MT stabilizer
Nc1cc([N+](=O)[O-])ccc1N1C(=O)CCCC1=O	/	/	.	.	.	/
COc1ccc(Cn2c(O)c(C=Nc3ccccc3)c3ccccc3c2=O)cc1	.	.	.	.	.	.
Cc1nc2ccccc2c2oc(C(=O)NCC3COc4ccccc4O3)cc12 (stereo unspecified)	.	.	73	.	.	.
CCCCN(C(=S)NC(=O)c1cc(OC)c(OC)c(OC)c1)c1c(N)n(Cc2ccccc2)c(=O)[nH]c1=O	.	.	.	.	.	.
COc1ccc(C)cc1N=Nc1ccc(O)c2ncccc12	100	.	104	.	.	.
O=S(=O)(c1cccc(C(F)(F)F)c1)N(CCCN1CCOCC1)Cc1cccs1	100.3	.	.	.	.	.
CC(=O)Oc1ccccc1N(C(C)=O)S(=O)(=O)c1ccc(C)cc1	.	.	.	.	.	.
C=CCCC(=O)Nc1nc(C)c(-c2csc(Nc3ccc(Cl)cc3Cl)n2)s1	.	.	.	.	.	.
COCC(C)n1c(SCC(=O)NC(=O)Nc2ccc3c(c2)OCCO3)nc2ccccc2c1=O (stereo unspecified)	85.3	.	.	.	.	.
Cn1c(C(=O)N2CCCC(C(=O)NCc3cccs3)C2)cc2sccc21 (stereo unspecified)	.	.	.	.	/	.
CCCCOC(=O)C1=C(C)Nc2ncnn2C1c1ccc(OC)c(OC)c1 (stereo unspecified)	75.2	.	.	.	.	.
CCOC(=O)Nc1ccc2c(CN3CCN(S(=O)(=O)c4ccccc4)CC3)cc(=O)oc2c1	100	.	.	.	.	.
CN1CCN(c2ccc(C(=O)c3cn(-c4ccc(F)c(Cl)c4)nn3)cc2)CC1	50	.	.	.	.	.
O=C(Nc1nnc(-c2cccs2)o1)c1cccc(C(F)(F)F)c1	95	.	/	.	/	.
O=C(Nc1ccc2c(c1)CCC2)c1cccc(F)c1	82.8	.	.	.	/	.
CCn1ccnc1CN(C)Cc1nc(-c2ccccc2)no1	.	.	.	.	.	.
Clc1ccc2nc(-c3ccncc3)cc(-c3ccccc3)c2c1	.	.	.	.	.	.
CSc1ccccc1NC(=O)CSCc1ccccc1Br	.	.	71.8	.	.	.
CC(=O)C1=C(O)C(=O)N(c2cc(C(C)(C)C)on2)C1c1ccc(Br)cc1 (stereo unspecified)	.	.	.	.	.	.
CC(=O)c1c(N2CCCCC2)nc(=S)n(Cc2ccccc2)c1C	.	.	.	.	.	.
COc1nc(N/N=C/c2ccc(-c3cccc([N+](=O)[O-])c3)o2)nc(N2CCOCC2)n1	.	.	71	.	.	.
CCOC(=O)C(=O)N/N=C/c1cccc(Br)c1	/	/	.	.	.	/
CCC(C)NC(=O)c1cc(Sc2nnc(C)s2)nc2ccccc12 (stereo unspecified)	.	.	.	.	.	.
Cc1ccc(S(=O)(=O)N2CCC(C(=O)N[C@@H](Cc3ccccc3)C(=O)O)CC2)cc1	54	.	.	.	/	.
O=[N+]([O-])CC(=Nc1ccc(F)cc1)N/N=C\c1oc(O)c2ccccc12	/	/	.	.	.	/
Cc1ccc(Oc2ccc(-c3nc(N)nc(N)n3)cc2)cc1	98	.	.	.	.	.
CCOc1ccc(S(=O)(=O)N(CC(=O)Nc2cc(C)on2)Cc2ccccc2Cl)cc1	.	.	73	.	.	.
CC1=C(CC(=O)O)c2cc(F)ccc2/C1=C\c1ccc(S(C)=O)cc1 (stereo unspecified)	/	/	.	.	.	/
Cn1nccc1C(=O)NC(=S)Nc1sc2c(c1C#N)CCCCC2	.	.	91.2	.	.	.
